Assay results from different studies.
Lines come from different studies, so protocols differ.
Target: Megakaryocyte-associated tyrosine-protein kinase (MATK, Homo sapiens, UniProt P42679)
Residues used in one study (P42679 1-507): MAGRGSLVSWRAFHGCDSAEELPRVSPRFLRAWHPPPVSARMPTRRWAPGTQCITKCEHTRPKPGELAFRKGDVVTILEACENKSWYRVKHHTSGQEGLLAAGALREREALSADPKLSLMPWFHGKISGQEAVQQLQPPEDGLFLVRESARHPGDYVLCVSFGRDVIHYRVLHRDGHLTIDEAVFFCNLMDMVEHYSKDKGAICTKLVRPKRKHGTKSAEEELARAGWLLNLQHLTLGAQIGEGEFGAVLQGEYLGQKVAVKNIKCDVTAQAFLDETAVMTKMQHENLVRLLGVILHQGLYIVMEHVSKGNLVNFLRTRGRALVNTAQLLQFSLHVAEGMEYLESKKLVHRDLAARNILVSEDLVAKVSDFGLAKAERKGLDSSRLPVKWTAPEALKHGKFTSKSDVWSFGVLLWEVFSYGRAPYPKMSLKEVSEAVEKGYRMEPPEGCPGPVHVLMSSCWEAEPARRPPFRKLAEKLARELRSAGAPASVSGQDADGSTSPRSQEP

The remaining binding of `C[C@@H](c1cccc(C#N)c1)n1cc(Cl)cc(C(N)=O)c1=N` is reported as 100% (cell-free assay, competition with immobilised ligand; 1 µM).
For `c1cncc(-c2cccc(Nc3nccc(NC4CCCCC4)n3)c2)c1`, the remaining binding was 71% (binding, competition with immobilised ligand; 10 µM).
`CN(c1nccc(-c2cnn3ncccc23)n1)C1CC1` has a remaining binding of 100% (binding; 1 µM).
For `CNCc1ccccc1-c1csc([C@@H](C)Nc2nc(C)nc3cc(OC)c(OC)cc23)c1`, the remaining binding was 57% (cell-free assay, competition with immobilised ligand; 1 µM).
For `CC1CCCN1c1nccc(-c2cnn3ncccc23)n1` (stereo not drawn), the remaining binding was 100% (binding; 1 µM).
The remaining binding of `O=C(c1ccc(Nc2nccc(-c3cc4ccccc4s3)n2)cc1)N1CCC(N2CCCC2)CC1` is reported as 67% (binding, competition with immobilised ligand; 1 µM).
`c1cnn2ncc(-c3ccnc(N4CCC45COC5)n3)c2c1` gave a remaining binding of 87% (binding; 1 µM).
For `FC(F)(F)c1ccc2c(c1)nc(-c1cccnc1)n2C1CC1`, the remaining binding was 100% (cell-free assay, competition with immobilised ligand; 1 µM).
For `COc1cnc(Nc2cccc(S(N)(=O)=O)c2)nc1N1CCN(c2ccccc2)CC1`, the remaining binding was 57% (binding, competition with immobilised ligand; 1 µM).
With `N[C@H]1CCN(c2nccc(-c3cnn4ncccc34)n2)C1` the remaining binding was 100% (binding; 1 µM).
`CCN1CCN(Cc2ccc(C(=O)Nc3ccc(C)c(Oc4ccc5c(c4)CC(=O)N5)c3)cc2C(F)(F)F)CC1` gave a remaining binding of 100% (binding, competition with immobilised ligand; 1 µM).
The remaining binding of `COc1ccnn2ncc(-c3ccnc(N(C)C)n3)c12` is reported as 100% (binding; 1 µM).
The remaining binding of `NS(=O)(=O)c1cc(NC(=O)Cc2ccccc2)ccc1Oc1cccc(Cl)c1` is reported as 68% (cell-free assay, competition with immobilised ligand; 1 µM).
`C[C@@H](c1ccc(-n2cnc3c(N)ncnc32)cc1)N1CCc2nn(C)c(Cc3ccccc3)c2C1=O` has a remaining binding of 69% (binding, competition with immobilised ligand; 0.1 µM).
For `O=C(c1ccc(Nc2ncc(Cl)c(-c3ccc(Cl)s3)n2)cc1)N1CCC(N2CCCC2)CC1`, the remaining binding was 50% (binding, competition with immobilised ligand; 1 µM).
With `CO[C@@H](C)c1c(Nc2ccc([C@@H](N(C)C(=O)C3CCS(=O)(=O)CC3)C(F)(F)F)cc2)cnc2cc(Cl)nn12` the remaining binding was 98% (cell-free assay, competition with immobilised ligand; 1 µM).
The remaining binding of `CN(C)c1nccc(-c2cnc3ncccn23)n1` is reported as 50% (binding; 1 µM).
`O=C(NCCCN1CCOCC1)c1ccc(Nc2nccc(-c3cc4ccccc4s3)n2)cc1` gave a remaining binding of 55% (binding, competition with immobilised ligand; 1 µM).
The remaining binding of `O=C(NCC1CCOCC1)c1n[nH]cc1NC(=O)c1c(F)cccc1F` is reported as 79% (binding, competition with immobilised ligand; 1 µM).
`NS(=O)(=O)c1cc(NC(=O)C2(c3ccccc3Cl)CC2)ccc1Oc1cccc(Cl)c1` has a remaining binding of 100% (cell-free assay, competition with immobilised ligand; 1 µM).
With `COc1cnc(Nc2cccc(S(N)(=O)=O)c2)nc1N1CCN(c2ccccc2)C(=O)C1` the remaining binding was 79% (binding, competition with immobilised ligand; 1 µM).
